The source of these data is ChEMBL document CHEMBL5625166, “Disulfide-incorporated lipid prodrugs of cidofovir: Synthesis, antiviral activity, and release mechanism” (Eur J Med Chem, 2023).

The test system of data set [1] is Vaccinia virus. The experiment in a line: Antiviral activity against VACV infected in Vero cells assessed as reduction in cytopathic effect incubated for 96 hrs by neutral red based spectrophotometric analysis. It is filed as functional, organism-based. The settings on record: Orthopoxvirus vaccinia. (In general: Cytopathic effects are the visible damage that an infection or toxin causes in cultured cells.)

The nature of data set [2]: Cytotoxicity against African green monkey Vero cells incubated for 72 hrs by neutral red based spectrophotometric analysis. In kind it is toxicity, cell-based. Conditions: chlorocebus sabaeus. A digest of the protocol: (§1)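 Cells seeded at 3 × 10^4 cells/well and grown 24 h at 37 °C, 5% CO2. Two-fold compound dilutions starting at 200.0 μM applied for 72 h. Neutral red (40 μg/mL) added for 4 h, cells washed and destained in ethanol/acetic acid. OD read at 540 nm against cell-free blanks. CC50 from triplicates.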

Data set [3] is described as follows: Therapeutic index, ratio of CC50 for African green monkey Vero cells to IC50 for VAVC infected in african green monkey Vero cells. It is filed as toxicity. Conditions: read-out: Ratio CC50/IC50; call rule not given here.
Data set [4] has as its system Vaccinia virus. The experiment in a line: Antiviral activity against VACV infected in A549 cells assessed as reduction in cytopathic effect incubated for 96 hrs by neutral red based spectrophotometric analysis. It is filed as functional, organism-based. The settings on record: Orthopoxvirus vaccinia, A549, 96 h.
The next data set concerns A549. Nature of the data set: Cytotoxicity against human A549 cells incubated for 72 hrs by neutral red based spectrophotometric analysis. The settings on record: a549, 72 h. It is filed as toxicity, cell-based. A digest of the protocol:
as §1

Data set [5] is described as follows: Therapeutic index, ratio of CC50 for human A549 cells to IC50 for VAVC infected in human A549 cells. In kind it is toxicity, cell-based. The settings on record: read-out: Ratio CC50/IC50.
In data set [6] the test system is Human adenovirus 5. The experiment in a line: Antiviral activity against AdV5 infected in A549 cells assessed as reduction in cytopathic effect incubated for 72 hrs by neutral red based spectrophotometric analysis. It is filed as functional, organism-based. Conditions: Human mastadenovirus C, A549, 72 h.
The nature of data set [7]: Therapeutic index, ratio of CC50 for human A549 cells to IC50 for AdV5 infected in human A549 cells. It is filed as toxicity, cell-based. Conditions: read-out: Ratio CC50/IC50.
Data set [8] is described as follows: Stability of the compound in SGF after 120 mins. It is filed as ADME. Conditions: simulated gi fluid, 2 h. A digest of the protocol: (§2)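 Incubated in simulated gastric fluid at 37 °C, remaining compound measured at 120 min.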
Data set [9] in a line: Stability of the compound in SIF assessed as remaining compound after 360 mins. The settings on record: read-out: Stability. In kind it is ADME. The procedure, abridged: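 Incubated in simulated intestinal fluid at 37 °C, remaining compound measured at 360 min.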
A short description of data set [10]: Stability in human plasma assessed as half life. It is filed as ADME, cell-free. A digest of the protocol:
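Incubated in pooled human plasma at 37 °C, half-life determined.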

Another data set relates to Lipid bilayer. The experiment in a line: Induction of micelles formation in PBS at pH 7.4 by TEM analysis. In kind it is physicochemical. The settings on record: buffer. The procedure, abridged: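 Conjugates at 50.0 μM in pH 7.4 phosphate buffer, imaged by transmission electron microscopy for micelle formation.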
The nature of data set [11]: Stability of the compound in phosphate buffer at pH 7.4 assessed as compound remaining measured upto 400 mins in presence of GSH by HPLC method. It is filed as physicochemical. Conditions: for remaining at 6.667 h: phosphate buffer with GSH, pH 7.4, read-out: Stability; for Stability: buffer, pH 7.4, 6.667 h.
Data set [12] can be described thus: Stability of the compound in PBS at pH 7.4 assessed as micelles formation after 4 hrs in presence of GSH by TEM analysis. In kind it is physicochemical. The settings on record: buffer, pH 7.4, 4 h. A digest of the protocol:
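Micelles in pH 7.4 phosphate buffer re-imaged by TEM after 4 h incubation with GSH.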

A short description of data set [13]: Stability in SGF assessed as remaining compound after 120 mins. The settings on record: read-out: Stability. It is filed as ADME. A digest of the protocol: as §2
Data set [14] has as its system Human adenovirus 5. The experiment in a line: Potency index, ratio of BCV IC50 to test compound IC50 for antiviral activity against AdV5 infected in A549 cells assessed as reduction in cytopathic effect incubated for 72 hrs by neutral red based spectrophotometric analysis. In kind it is functional.
Data set [15] in a line: Stability of the compound in phosphate buffer at pH 7.4 assessed as compound remaining measured after 360 mins in presence of GSH by HPLC method. In kind it is physicochemical. The settings on record: phosphate buffer with GSH, read-out: Stability. A digest of the protocol: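 Conjugate incubated with 20 mM GSH in pH 7.4 phosphate buffer at 37 °C. Percent remaining monitored by HPLC over time, up to 360 min.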

For the compound `CCCCCCCCCCCCSSCCCCCCOP(=O)(O)CO[C@H](CO)Cn1ccc(N)nc1=O.N`, the 50% inhibitory concentration (IC50) (in general, the concentration at which inhibition is half-maximal) with Vaccinia virus [1] amounted to 854 nM; in the data set with Vaccinia virus [4], 838 nM; with Human adenovirus 5 [6], 185 nM. Also, the values for the CC50 (in [2]; in the data set on A549) were 15200 nM and 134000 nM, respectively. Also, the figures for the selectivity ratio in data set [3], in [5] and in data set [7] were 17.8, 160 and 725, respectively. The Stability entry in data set [8] was “Stable”. Further, the remaining at 6 h in data set [9] is over 90%. Further, the t1/2 in [10] worked out at 4.45 h.
Regarding `CCCCCCCCCCCCCCCCCCSSCCOP(=O)(O)CO[C@H](CO)Cn1ccc(N)nc1=O.N`, the IC50 with Vaccinia virus [1] stood at 141 nM; in the data set with Vaccinia virus [4], 104 nM; with Human adenovirus 5 [6], 193 nM. Besides, the CC50 (in general, the concentration giving 50% cytotoxicity) turned out to be 4900 nM in data set [2] and 14100 nM with A549. Further, the selectivity ratio is 34.8 in [3], 136 in data set [5] and 73.1 in data set [7]. The outcome in the data set on Lipid bilayer was Active. Further, the remaining at 6.667 h in data set [11] was determined as 93%. Besides, the Stability entry in [12] is reported as “Stable”.
With `CCCCCCCCCCCCCCCCOCCCOP(=O)(O)CO[C@H](CO)Cn1ccc(N)nc1=O` [BRINCIDOFOVIR], the IC50 in the data set with Vaccinia virus [1] worked out at 196 nM; in the data set on Vaccinia virus [4], 300 nM; in the data set on Human adenovirus 5 [6], 245 nM. The cytotoxic concentration (CC50) was 13900 nM in [2] and 20100 nM in the data set on A549. In addition, the selectivity ratio was determined as 70.7 in [3], 67 in [5] and 81.8 in data set [7]. Also, in data set [13], the remaining at 2 h came to 43%. Moreover, the remaining at 6 h in data set [9] was over 90%. The t1/2 in data set [10] was over 24 h.
`CCCCCCCCCCCCCCSSCCCOP(=O)(O)CO[C@H](CO)Cn1ccc(N)nc1=O.N`: the IC50 worked out at 283 nM in the data set on Vaccinia virus [1], 223 nM with Vaccinia virus [4] and 548 nM in the data set with Human adenovirus 5 [6]. In addition, the figures for the 50% cytotoxic concentration (CC50) (in data set [2]; in the data set with A549) were 13900 nM and 50700 nM, respectively. Further, the selectivity ratio is 49.3 in data set [3], 227 in data set [5] and 92.6 in data set [7]. Also, in data set [11], the Stability entry is “Stable”.
For the compound `CCCCCCCCCCCCCCSSCCCCCCOP(=O)(O)CO[C@H](CO)Cn1ccc(N)nc1=O.N`, the concentration for half-maximal inhibition (IC50) in the data set with Vaccinia virus [1] was 549 nM; with Vaccinia virus [4] it was 593 nM; in the data set on Human adenovirus 5 [6], 274 nM. Besides, the CC50 turned out to be 8560 nM in data set [2] and 80800 nM in the data set with A549. Moreover, the selectivity ratio in data set [3] came out at 15.6; in [5], 136; in data set [7] it was 295. In addition, the result with Lipid bilayer was Active. In addition, the Stability entry in data set [11] is “Stable”.
For `CCCCCCCCCCCCCCCCSSCCCCOP(=O)(O)CO[C@H](CO)Cn1ccc(N)nc1=O.N`, the IC50 in the data set on Vaccinia virus [1] came to 304 nM; with Vaccinia virus [4] it was 1650 nM; with Human adenovirus 5 [6] it was 134 nM. The 50% cytotoxic concentration (CC50) in data set [2] is 12500 nM; with A549 it was 31000 nM. The values for the selectivity ratio in [3], in [5] and in data set [7] were 41, 18.8 and 232, respectively. Further, the “Ratio IC50” value with Human adenovirus 5 [14] was 2. In addition, the result with Lipid bilayer was Active. Moreover, the Stability entry in data set [8] is on record as “Stable”. The remaining at 6 h in data set [9] was over 90%. In addition, the t1/2 in data set [10] was found to be 4.375 h.
Turning to `CCCCCCCCCCCCCCSSCCCCOP(=O)(O)CO[C@H](CO)Cn1ccc(N)nc1=O.N`, the results for the half-inhibitory concentration (IC50) in the data set on Vaccinia virus [1], with Vaccinia virus [4] and in the data set on Human adenovirus 5 [6] were 517 nM, 599 nM and 384 nM, respectively. The cytotoxic concentration (CC50) in data set [2] is 18100 nM; in the data set with A549, 44300 nM. Besides, the values for the selectivity ratio in data set [3], in data set [5] and in data set [7] were 35, 74 and 115, respectively. Also, the Stability entry in data set [11] is given as “Stable”.
With `CCCCCCCCCCCCCCSSCCOP(=O)(O)CO[C@H](CO)Cn1ccc(N)nc1=O.N`, the half-maximal inhibitory concentration (IC50) amounted to 96 nM in the data set with Vaccinia virus [1], 79 nM with Vaccinia virus [4] and 157 nM in the data set with Human adenovirus 5 [6]. Also, the half-maximal cytotoxic concentration (CC50) in data set [2] worked out at 6530 nM; in the data set with A549, 14700 nM. The selectivity ratio came to 68 in data set [3], 186 in data set [5] and 93.7 in [7]. Moreover, the result in the data set on Lipid bilayer was Active. Further, the remaining at 6 h in data set [15] was 13%; in data set [9], over 90%. Besides, in data set [13], the remaining at 2 h was 77%. Further, the t1/2 in [10] came out at 2.144 h.
As to `CCCCCCCCCCCCCCCCSSCCOP(=O)(O)CO[C@H](CO)Cn1ccc(N)nc1=O.N`, the 50% inhibitory concentration (IC50) came out at 68 nM with Vaccinia virus [1], 90 nM in the data set with Vaccinia virus [4] and 157 nM in the data set on Human adenovirus 5 [6]. The CC50 turned out to be 2580 nM in data set [2] and 8690 nM with A549. Besides, the selectivity ratio in [3] amounted to 37.7; in data set [5], 96.1; in data set [7], 55.2. In addition, the result in the data set on Lipid bilayer was Active. The remaining at 6.667 h in data set [11] is 81%. Besides, the remaining at 2 h in data set [13] was 68%. Moreover, in data set [9], the remaining at 6 h was over 90%. For the same compound, the t1/2 in [10] worked out at 3.237 h.
